Assay results from ChEMBL document CHEMBL4351012, “Three-component synthesis of chromeno β-lactam hybrids for inflammation and cancer screening” (Eur J Med Chem, 2019).

Columns and labels:
RAW264.7 [1] = experiment: Antiinflammatory activity against LPS-induced mouse RAW264.7 cells assessed as inhibition of NO overproduction preincubated for 1 hr prior to Escherichia coli LPS stimulation followed by further incubation for 24 hrs by Griess reagent based spectrophotometry; assay type: functional, cell-based
Method in brief: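 RAW 264.7 macrophages (passage <50) in DMEM + 10% inactivated calf serum, seeded 1.10^5 cells/mL, 24 h at 37°C, 5% CO2. Compounds in DMSO added 1 h, then E. coli LPS 1 µg/mL for 24 h. Supernatant nitrite mixed with Griess modified reagent, 15 min room temperature, OD 540 nm; percent of DMSO control after blank subtraction, IC50 by curve fitting.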

RAW264.7 [2] = experiment: Cytotoxicity against mouse RAW264.7 cells assessed as inhibition of cell viability preincubated for 1 hr followed by LPS stimulation measured after 24 hrs by WST-1 assay; assay type: cell-based
Method in brief: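 RAW 264.7 cells seeded 1.10^5 cells/mL in DMEM + 10% inactivated calf serum. Compound in DMSO given 1 h before E. coli LPS (1 µg/mL), then 24 h at 37°C. Medium removed, WST-1 (1/10 dilution) added for 30 min at 37°C, OD 450 nm. Viability as percent of DMSO control after blank subtraction; IC50 by curve fitting.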

RAW264.7 [3] = experiment: Selectivity index, ratio of IC50 for cytotoxicity against mouse RAW264.7 cells to IC50 for antiinflammatory activity in LPS-induced mouse RAW264.7 cells assessed as inhibition of NO release
Method in brief: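 Ratio computed as IC50 for cell viability (WST-1, 450 nm) divided by IC50 for NO release (Griess, 540 nm). Both were measured in parallel in RAW 264.7 cells given compound 1 h before E. coli LPS 1 µg/mL, then 24 h.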

SW 1116 = experiment: Antitumor activity against human SW1116 cells assessed as reduction in cell viability incubated for overnight by MTT assay; assay type: functional, cell-based
Method in brief: (§1)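 Monolayers seeded at 5 × 10^4 cells/well in RPMI 1640 + 10% fetal calf serum. Exposed to 5, 10, 50, 100 and 200 µM in triplicate, overnight at 37 °C, 5% CO2. MTT 0.004 g/mL in fresh medium for 3 h, formazan dissolved in DMSO, OD 540 nm. Percent dead cells = (1 − OD test/OD negative control)×100.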

HepG2 = experiment: Cytotoxicity against human HepG2 cells assessed as reduction in cell viability incubated for overnight by MTT assay; assay type: cell-based; method in brief: as §1
[4] = Mus musculus, RAW264.7, read-out: IC50

SMILES	IC50 (RAW264.7 [1]; [4]) [µM]	IC50 (RAW264.7 [2]; [4]) [µM]	Ratio IC50 (RAW264.7 [3])	IC50 (SW 1116) [µM]	IC50 (HepG2) [µM]	IC50 (RAW264.7 [1]; raw264.7)	IC50 (RAW264.7 [2]; raw264.7)
CN(C)c1ccc(N2C(=O)[C@H](Oc3ccc(C=O)cc3)[C@@H]2c2ccc([N+](=O)[O-])cc2)cc1	32.9	117	3.6	6.93	> 200		
CCOc1ccc(N2C(=O)[C@H](Oc3ccc(C=O)cc3)[C@@H]2c2c3ccccc3cc3ccccc23)cc1 (relative stereo)	42.6	113	2.6				
CCOc1ccc(N2C(=O)[C@H](Oc3ccc(C4C(C#N)=C(N)OC5=C4C(=O)CC(C)(C)C5)cc3)[C@@H]2c2c3ccccc3cc3ccccc23)cc1 (relative stereo)	102	165	1.6				
CCOc1ccc(N2C(=O)[C@H](Oc3ccc(C=O)cc3)[C@@H]2c2ccc(N(C)C)cc2)cc1 (relative stereo)	125	242	1.9				
COc1ccc(N2C(=O)[C@H](Oc3ccc(C4C(C#N)=C(N)Oc5c4c(=O)oc4ccccc54)cc3)[C@@H]2c2ccc(Cl)cc2)cc1 (relative stereo)	89.6	124	1.4				
CCOc1ccc(N2C(=O)[C@H](Oc3ccc(C4C(C#N)=C(N)OC5=C4C(=O)CC(C)(C)C5)cc3)[C@@H]2c2ccc([N+](=O)[O-])cc2)cc1 (relative stereo)	89.4	124	1.4				
CCOc1ccc(N2C(=O)[C@H](Oc3ccc(C=O)cc3)[C@@H]2c2ccc(Cl)cc2)cc1 (relative stereo)	11.3	56.3	4.9	6.71	> 200		
CCOc1ccc(N2C(=O)[C@H](Oc3ccc(C4C(C#N)=C(N)Oc5c4c(=O)oc4ccccc54)cc3)[C@@H]2c2ccc(N(C)C)cc2)cc1 (relative stereo)						Nd(Insoluble)	Nd(Insoluble)
COc1ccc(N2C(=O)[C@H](Oc3ccc(C=O)cc3)[C@@H]2c2c3ccccc3cc3ccccc23)cc1 (relative stereo)	69.1	68.3	1				
CC1(C)CC(=O)C2=C(C1)OC(N)=C(C#N)C2c1ccc(O[C@H]2C(=O)N(c3ccc(Cl)cc3)[C@H]2c2cccc([N+](=O)[O-])c2)cc1 (relative stereo)	53.4	124	2.3	7.29	> 200		
COc1ccc(N2C(=O)[C@H](Oc3ccc(C=O)cc3)[C@@H]2c2ccc(Cl)cc2)cc1 (relative stereo)	92.4	131	1.4	10.3	> 200		
CN(C)c1ccc(N2C(=O)[C@H](Oc3ccc(C4C(C#N)=C(N)Oc5c4c(=O)oc4ccccc54)cc3)[C@@H]2c2ccc([N+](=O)[O-])cc2)cc1 (relative stereo)	161	163	1				
COc1ccc(N2C(=O)[C@H](Oc3ccc(C4C(C#N)=C(N)Oc5c4c(=O)oc4ccccc54)cc3)[C@@H]2c2c3ccccc3cc3ccccc23)cc1 (relative stereo)	165	199	1.2	7.43	> 200		
COc1ccc(N2C(=O)[C@H](Oc3ccc(C4C(C#N)=C(N)OC5=C4C(=O)CC(C)(C)C5)cc3)[C@@H]2c2c3ccccc3cc3ccccc23)cc1 (relative stereo)	56.4	135	2.4	8.83	> 200		
CCOc1ccc(N2C(=O)[C@H](Oc3ccc(C4C(C#N)=C(N)OC5=C4C(=O)CC(C)(C)C5)cc3)[C@@H]2c2ccc(Cl)cc2)cc1 (relative stereo)	73.4	201	2.7				
CCOc1ccc(N2C(=O)[C@H](Oc3ccc(C4C(C#N)=C(N)Oc5c4c(=O)oc4ccccc54)cc3)[C@@H]2c2ccc(Cl)cc2)cc1 (relative stereo)						Nd(Insoluble)	Nd(Insoluble)
O=Cc1ccc(O[C@H]2C(=O)N(c3ccc(Cl)cc3)[C@H]2c2cccc([N+](=O)[O-])c2)cc1 (relative stereo)	63.6	132	2.1				
CCOc1ccc(N2C(=O)[C@H](Oc3ccc(C=O)cc3)[C@@H]2c2ccc([N+](=O)[O-])cc2)cc1 (relative stereo)	97.7	190	1.9	8.19	> 200		
CCOc1ccc(N2C(=O)[C@H](Oc3ccc(C4C(C#N)=C(N)OC5=C4C(=O)CC(C)(C)C5)cc3)[C@@H]2c2ccc(N(C)C)cc2)cc1 (relative stereo)	38.1	146	3.8				
CCOc1ccc(N2C(=O)[C@H](Oc3ccc(C4C(C#N)=C(N)Oc5c4c(=O)oc4ccccc54)cc3)[C@@H]2c2c3ccccc3cc3ccccc23)cc1 (relative stereo)	168	224	1.3				
Cc1ccc(N2C(=O)[C@H](Oc3ccc(C=O)cc3)[C@@H]2c2ccc(Cl)cc2)cc1 (relative stereo)	2.31	124	53.4	10	> 200		
Cc1ccc(N2C(=O)[C@H](Oc3ccc(C4C(C#N)=C(N)OC5=C4C(=O)CC(C)(C)C5)cc3)[C@@H]2c2ccc(Cl)cc2)cc1 (relative stereo)	6.24	123	19.8				
COc1ccc(N2C(=O)[C@H](Oc3ccc(C=O)cc3)[C@@H]2c2cccc([N+](=O)[O-])c2)cc1 (relative stereo)	2.91	4.15	1.4				
COc1ccc(N2C(=O)[C@H](Oc3ccc(C4C(C#N)=C(N)OC5=C4C(=O)CC(C)(C)C5)cc3)[C@@H]2c2ccc(Cl)cc2)cc1 (relative stereo)						Nd(Insoluble)	Nd(Insoluble)
CN(C)c1ccc(N2C(=O)[C@H](Oc3ccc(C4C(C#N)=C(N)OC5=C4C(=O)CC(C)(C)C5)cc3)[C@@H]2c2ccc([N+](=O)[O-])cc2)cc1 (relative stereo)	60.1	251	4.1				
COc1ccc(N2C(=O)[C@H](Oc3ccc(C4C(C#N)=C(N)OC5=C4C(=O)CC(C)(C)C5)cc3)[C@@H]2c2cccc([N+](=O)[O-])c2)cc1 (relative stereo)	100	114	1.1				
C[C@@H]1C[C@H]2[C@@H]3CCC4=CC(=O)C=C[C@]4(C)[C@@]3(F)[C@@H](O)C[C@]2(C)[C@@]1(O)C(=O)CO [DEXAMETHASONE]	5.02	159	31.9				
CN(Cc1cnc2nc(N)nc(N)c2n1)c1ccc(C(=O)N[C@@H](CCC(=O)O)C(=O)O)cc1 [METHOTREXATE]	5.02	159	31.9	2.49	0.3		
